# Measured values as given in PubChem BioAssay.
# Active and inactive are the calls of the source.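 The calls were made as follows, unless noted: active = viability loss from added drug above about 55%, and viability with drug at most 40%, in both replicates (limit read from the data, passing the limit was not always enough); inconclusive = both conditions met in only one replicate; inactive = neither replicate meets both conditions.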
# Assays:
# [1] = HUVEC growth inhibition – cell-based, human, primary screen (AID 575;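 active = viability at or below 30% in both replicate assays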;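 also: 100% = median of untreated cell wells with 0.1% DMSO on each plate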); details: HUVEC proliferation, CellTiter-Glo luminescence, 72 h; at 10 µM; stronger effect = lower value
# Outline: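 Assay system: Primary human umbilical vein endothelial cells | Quantity: 1250 cells per well | Medium: Supplemented EBM, 2% fetal bovine serum | Detection: CellTiter-Glo luminescence measuring cellular ATP | Read-out: % viability vs DMSO wells | Plate: Collagen-coated 384-well format | Times: 72 h exposure, 37 °C, 5% CO2, 30 min RT equilibration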
# [2] = H69AR cell proliferation blockers – human, duplicate replicates, primary screen (AID 580;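 active = viability at or under a set limit in both replicates, limit being median viability minus 3 SD, cut at about 48% in these data, passing the limit was not always enough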;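 also: 100% = mean luminescence of untreated wells and 0% = no signal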); details: H69AR lung tumor cells viability, ATP luminescence, 72 h; at 10 µM; stronger effect = lower value
# [3] = MRP1 drug-resistance reversers in H69AR cells – cell-based, doxorubicin co-treatment, pilot screen (AID 601); details: CellTiter-Glo, 72 h, at 10 µM; for differential viability (reversal): stronger effect = higher value
# [4] = yeast transport mutant growth inhibition pilot in 384-well plates, post-Golgi transport modulator project (AID 636; in the data active = inhibition above about 31%); details: absorbance 615 nm, about 18 h, stronger effect = higher value
# [5] = growth suppression of yeast trafficking mutant, preliminary HTS, modulators of trafficking downstream of Golgi apparatus project, 1536-format plate, OD 615 nm (AID 637; in the data active = inhibition above about 30%); details: yeast transport mutant growth, absorbance 615 nm, 18 h; stronger effect = higher value
# [6] = H69AR cells + 2 uM doxorubicin, measured here: viability with 2 uM doxorubicin, stronger effect = lower value
# [7] = H69AR cells, compound alone cytotoxicity
Compound,viability [1],viability [2],differential viability (reversal) ([3]; H69AR cells + 2 uM doxorubicin),"viability [3, 6]","viability [3, 7]",inhibition [4],inhibition [5]
Cc1cc(C)c(S(=O)(=O)N(C)CC(N)=O)c(C)c1,95% (inactive),91.7% (inactive),-12.6% (inactive),104%,91.7%,2.37% (inactive),-4.13% (inactive)
CCCn1c(SCC(=O)Nc2ccccc2C(=O)OC)nc2c1c(=O)n(C)c(=O)n2C,94.9% (inactive),84.5% (inactive),2.33% (inactive),82.2%,84.5%,-7.47% (inactive),3.02% (inactive)
COc1ccc(Br)cc1S(=O)(=O)N1CCOCC1,99.7% (inactive),87.2% (inactive),3.77% (inactive),83.5%,87.2%,-2.76% (inactive),1.75% (inactive)
CCOC(=O)CSc1nnc(-c2ccc(Cl)cc2Cl)o1,105% (inactive),101% (inactive),3.39% (inactive),97.4%,101%,-5.07% (inactive),-0.16% (inactive)
CC1(C)CC(=O)C2=C(C1)Nc1nc(SCCN3CCOCC3)[nH]c(=O)c1C2c1cccs1 (configuration not stated),99.6% (inactive),89.9% (inactive),2.1% (inactive),87.8%,89.9%,1.69% (inactive),24% (inactive)
COC(=O)c1c(NC(=O)C2CC=CCC2C(=O)O)sc(C(N)=O)c1C (configuration not stated),75.4% (inactive),98.2% (inactive),4.23% (inactive),94%,98.2%,-7.76% (inactive),-6.03% (inactive)
Cc1cc(C(=O)N2CCN(C(c3ccccc3)c3ccccc3)CC2)no1,121% (inactive),89.1% (inactive),3.42% (inactive),85.7%,89.1%,-6.18% (inactive),0.16% (inactive)
COC(=O)c1[nH]c2c(c1C)C(=O)CC(c1cccs1)C2 (configuration not stated),44.9% (inactive),36.7% (active),-39.3% (inactive),76%,36.7%,-6.05% (inactive),4.13% (inactive)
Cc1c(C(=O)Nc2ccncc2)oc2c1C(=O)CC(C)(C)C2,95.9% (inactive),91.3% (inactive),-5.27% (inactive),96.6%,91.3%,-8.4% (inactive),-1.43% (inactive)
CCCCNC(=O)c1cc(-c2ccc(F)cc2)on1,74.1% (inactive),81.2% (inactive),21.9% (inactive),59.2%,81.2%,-2.5% (inactive),-1.11% (inactive)
Cc1onc(-c2ccccc2)c1C(=O)N1CCCSC1=Nc1ccccc1,76.9% (inactive),92.5% (inactive),5.92% (inactive),86.6%,92.5%,-4.55% (inactive),0.63% (inactive)
CC1CC(=O)c2cnc(NCC3CCCO3)nc2C1 (configuration not stated),103% (inactive),87.3% (inactive),4.31% (inactive),83%,87.3%,-6.8% (inactive),6.03% (inactive)
COC(=O)Cc1c(C)nc2nc(-c3ccccc3)[nH]n2c1=O,90.8% (inactive),102% (inactive),-4.13% (inactive),106%,102%,0.53% (inactive),-5.56% (inactive)
COc1ccccc1CN(Cc1nc2ccccc2c(=O)[nH]1)C(=O)Nc1ccccc1,89.4% (inactive),86.6% (inactive),-3.29% (inactive),89.9%,86.6%,-4.61% (inactive),-4.13% (inactive)
COC(=O)COc1ccc(C(=O)OC)cc1,92.8% (inactive),108% (inactive),10.4% (inactive),97.4%,108%,-1.84% (inactive),-2.38% (inactive)
Nc1nnc(SCC(=O)N2CCN(c3ccccc3)CC2)n1-c1ccccc1,80.6% (inactive),90% (inactive),7.97% (inactive),82.1%,90%,-0.78% (inactive),2.06% (inactive)
COc1ccc(CCN2C(=O)C3C4C=CC(C4)C3C2=O)cc1OC (configuration not stated),97.7% (inactive),99.8% (inactive),5.05% (inactive),94.8%,99.8%,-6.71% (inactive),-4.44% (inactive)
Cc1nnc(SCC(=O)N2CCC(C(N)=O)CC2)s1,93.5% (inactive),91.2% (inactive),-8.62% (inactive),99.8%,91.2%,-1.2% (inactive),-5.24% (inactive)
CC(=O)Nc1ccc(N2CCN(Cc3ccccc3F)CC2)cc1,88.8% (inactive),92.5% (inactive),8.67% (inactive),83.8%,92.5%,-0.91% (inactive),1.11% (inactive)
CC(CN1CCOCC1)(NS(=O)(=O)c1ccccc1)c1ccccc1 (configuration not stated),106% (inactive),95.9% (inactive),9.75% (inactive),86.2%,95.9%,-1.56% (inactive),0.95% (inactive)
Cc1ccc(Nc2cc(C)nc3nnnn23)cc1,78.5% (inactive),93.4% (inactive),8.3% (inactive),85.1%,93.4%,-5.06% (inactive),-2.06% (inactive)

Compound,viability [1],viability [2],differential viability (reversal) ([3]; H69AR cells + 2 uM doxorubicin),"viability [3, 6]","viability [3, 7]",inhibition [4],inhibition [5]
COc1ccc(Cl)cc1Nc1nc(NCCO)nc(N2CCCC2)n1,55.1% (inactive),89.3% (inactive),-10.3% (inactive),99.6%,89.3%,-7.57% (inactive),8.41% (inactive)
Cc1cc(NC(=O)CCC(=O)N(CC2CCCO2)C(C(=O)NC2CCCC2)c2ccccc2C)no1 (configuration not stated),86.4% (inactive),96.7% (inactive),13.5% (inactive),83.2%,96.7%,-2.11% (inactive),5.4% (inactive)
CCn1c(SCC(=O)Nc2ccc(C(=O)OC)cc2)nnc1-c1cccs1,109% (inactive),92.3% (inactive),5.75% (inactive),86.6%,92.3%,-6% (inactive),6.98% (inactive)
CCCOc1ccc(N2C(=O)CC(NCCCN3CCC(C(N)=O)CC3)C2=O)cc1 (configuration not stated),121% (inactive),88.6% (inactive),-3.32% (inactive),91.9%,88.6%,-1.97% (inactive),1.27% (inactive)
CCOC(=O)C1CCCN(C(=O)c2cccs2)C1 (configuration not stated),96.7% (inactive),98.3% (inactive),15.4% (inactive),82.9%,98.3%,-6.18% (inactive),0.48% (inactive)
CCCn1c(=N)n(CCOc2ccc(OC)cc2)c2ccccc21,91.4% (inactive),69.8% (inactive),1.35% (inactive),68.5%,69.8%,-6.05% (inactive),3.49% (inactive)
CC1(C)CC(=O)C2=C(C1)N(Cc1ccco1)C(=O)C2(NC(=O)C1CCCCC1)C(F)(F)F (configuration not stated),88% (inactive),92.1% (inactive),10.7% (inactive),81.3%,92.1%,-4.47% (inactive),5.56% (inactive)
COC(=O)C1=C(C)N(c2ccc(C(=O)OC)cc2)C(=O)C1,86.9% (inactive),88.8% (inactive),2.86% (inactive),86%,88.8%,-0.39% (inactive),1.43% (inactive)
C=CCn1c(Cc2csc(N)n2)nnc1SCC(=O)OCC,103% (inactive),91.9% (inactive),-4.66% (inactive),96.6%,91.9%,-2.63% (inactive),-6.67% (inactive)
COc1ccc(NC(=O)N2CCC(O)(c3cccnc3)CC2)c(OC)c1,83.6% (inactive),98.4% (inactive),12.3% (inactive),86.1%,98.4%,-1.43% (inactive),-1.11% (inactive)
C=C(C)COc1ccc(-c2n[nH]c(C)c2-c2ccccc2)c(O)c1,2.96% (active),21.1% (active),7.88% (inactive),13.2%,21.1%,-1.69% (inactive),9% (inactive)
CCOc1cc(C)c(C(C)C)cc1S(=O)(=O)N1CCN(C)CC1,96.1% (inactive),96.2% (inactive),2.99% (inactive),93.2%,96.2%,1.84% (inactive),-5.71% (inactive)
O=C1C2ON(c3ccccc3)C(c3cccnc3)C2C(=O)N1c1ccccc1 (configuration not stated),104% (inactive),89.8% (inactive),2.77% (inactive),87.1%,89.8%,-1.45% (inactive),-10.3% (inactive)
CC(=O)NC(Cc1ccc(C)cc1)C(=O)NC1CCN(C(=O)c2cnccn2)CC1 (configuration not stated),110% (inactive),93.3% (inactive),2.21% (inactive),91.1%,93.3%,-2.93% (inactive),2.22% (inactive)
CC(C)Cc1nnc(NC(=O)CCC(=O)N2CCOCC2)s1,91.5% (inactive),96.2% (inactive),0.305% (inactive),95.9%,96.2%,-4.8% (inactive),0.63% (inactive)
O=C(NC(NC1CCS(=O)(=O)C1)C(=O)c1cccs1)c1ccccc1 (configuration not stated),106% (inactive),106% (inactive),7.72% (inactive),98.2%,106%,-1.17% (inactive),-3.33% (inactive)
CCc1nnc(NC(=O)CSc2nc3ccccc3s2)s1,93% (inactive),101% (inactive),10.1% (inactive),91.1%,101%,-2.24% (inactive),0.48% (inactive)
CC(C)CN1C(=O)c2ccc(C(=O)Nc3nccs3)cc2C1=O,90.8% (inactive),104% (inactive),21.4% (inactive),82.6%,104%,0.39% (inactive),0.63% (inactive)
Cc1ccc(C)c(Cn2c(=O)n(CCC(=O)NCc3ccco3)c(=O)c3sccc32)c1,74.6% (inactive),87.7% (inactive),-0.04% (inactive),87.7%,87.7%,-2.86% (inactive),-0.63% (inactive)
COc1ccc(Cl)cc1-c1n[nH]c(=S)o1,86.9% (inactive),95.5% (inactive),13.7% (inactive),81.8%,95.5%,-6.4% (inactive),-1.27% (inactive)
